Activity calls are given as the source filed them. The calls are words filed in the database; no cut-off is given here.
What was measured:
[1] = target: T1, Metabotropic glutamate receptor 5 (Rattus norvegicus, UniProt P31424); assay: Positive allosteric modulation of rat mGluR5 stably expressed in CHO cells assessed as calcium mobilization; type: functional, cell-based
[2] = Protein binding in (unknown origin) plasma; type: ADME, cell-free; conditions: read-out: PPB (converted)
[3] = Ratio of drug level in brain to plasma in (unknown origin); type: ADME, cell-free; conditions: brain and plasma; read-out: BPR
[4] = target: T2, Metabotropic glutamate receptor 5 (Homo sapiens, UniProt P41594); assay: Positive allosteric modulation of mGluR5 (unknown origin)
T2 sequence (P41594 whole entry): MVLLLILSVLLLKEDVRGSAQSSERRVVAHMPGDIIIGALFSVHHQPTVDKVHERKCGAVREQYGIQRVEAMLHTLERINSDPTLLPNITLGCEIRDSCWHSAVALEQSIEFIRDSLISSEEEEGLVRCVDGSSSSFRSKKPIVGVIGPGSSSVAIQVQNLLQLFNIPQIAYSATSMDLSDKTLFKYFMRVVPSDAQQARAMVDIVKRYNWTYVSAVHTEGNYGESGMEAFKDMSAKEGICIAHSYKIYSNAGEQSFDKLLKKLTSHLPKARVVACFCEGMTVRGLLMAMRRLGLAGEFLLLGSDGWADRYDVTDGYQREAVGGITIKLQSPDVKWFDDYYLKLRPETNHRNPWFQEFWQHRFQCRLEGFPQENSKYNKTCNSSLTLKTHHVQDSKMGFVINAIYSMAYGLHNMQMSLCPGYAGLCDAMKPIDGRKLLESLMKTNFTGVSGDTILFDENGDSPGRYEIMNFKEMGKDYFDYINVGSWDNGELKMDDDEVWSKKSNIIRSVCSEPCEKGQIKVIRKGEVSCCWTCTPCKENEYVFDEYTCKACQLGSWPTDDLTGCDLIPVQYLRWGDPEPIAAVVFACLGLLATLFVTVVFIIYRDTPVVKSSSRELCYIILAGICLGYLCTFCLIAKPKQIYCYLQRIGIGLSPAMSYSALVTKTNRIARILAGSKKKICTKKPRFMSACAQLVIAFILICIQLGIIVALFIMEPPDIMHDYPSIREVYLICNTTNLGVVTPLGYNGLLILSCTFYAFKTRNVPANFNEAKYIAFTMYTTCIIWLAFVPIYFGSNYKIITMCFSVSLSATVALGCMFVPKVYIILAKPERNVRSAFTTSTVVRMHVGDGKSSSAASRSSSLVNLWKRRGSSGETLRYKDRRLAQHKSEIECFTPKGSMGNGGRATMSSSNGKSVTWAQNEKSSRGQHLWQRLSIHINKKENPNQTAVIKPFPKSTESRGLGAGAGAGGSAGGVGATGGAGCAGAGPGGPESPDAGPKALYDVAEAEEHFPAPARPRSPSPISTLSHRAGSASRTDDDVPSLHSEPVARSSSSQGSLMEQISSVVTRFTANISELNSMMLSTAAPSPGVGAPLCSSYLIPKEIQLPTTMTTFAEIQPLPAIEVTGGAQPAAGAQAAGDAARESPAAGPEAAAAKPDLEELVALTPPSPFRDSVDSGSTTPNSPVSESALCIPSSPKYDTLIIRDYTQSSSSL

[5] = target: Metabotropic glutamate receptor 5 (Rattus norvegicus) (UniProt P31424); assay: Positive allosteric modulation of rat mGluR5 stably expressed in HEK293 cells assessed as increase in intracellular calcium level by Fluo-4AM dye-based fluorescence assay relative to glutamate; type: functional, cell-based
Metabotropic glutamate receptor 5 (Rattus norvegicus), sequence (P31424 21-1203 limits assumed): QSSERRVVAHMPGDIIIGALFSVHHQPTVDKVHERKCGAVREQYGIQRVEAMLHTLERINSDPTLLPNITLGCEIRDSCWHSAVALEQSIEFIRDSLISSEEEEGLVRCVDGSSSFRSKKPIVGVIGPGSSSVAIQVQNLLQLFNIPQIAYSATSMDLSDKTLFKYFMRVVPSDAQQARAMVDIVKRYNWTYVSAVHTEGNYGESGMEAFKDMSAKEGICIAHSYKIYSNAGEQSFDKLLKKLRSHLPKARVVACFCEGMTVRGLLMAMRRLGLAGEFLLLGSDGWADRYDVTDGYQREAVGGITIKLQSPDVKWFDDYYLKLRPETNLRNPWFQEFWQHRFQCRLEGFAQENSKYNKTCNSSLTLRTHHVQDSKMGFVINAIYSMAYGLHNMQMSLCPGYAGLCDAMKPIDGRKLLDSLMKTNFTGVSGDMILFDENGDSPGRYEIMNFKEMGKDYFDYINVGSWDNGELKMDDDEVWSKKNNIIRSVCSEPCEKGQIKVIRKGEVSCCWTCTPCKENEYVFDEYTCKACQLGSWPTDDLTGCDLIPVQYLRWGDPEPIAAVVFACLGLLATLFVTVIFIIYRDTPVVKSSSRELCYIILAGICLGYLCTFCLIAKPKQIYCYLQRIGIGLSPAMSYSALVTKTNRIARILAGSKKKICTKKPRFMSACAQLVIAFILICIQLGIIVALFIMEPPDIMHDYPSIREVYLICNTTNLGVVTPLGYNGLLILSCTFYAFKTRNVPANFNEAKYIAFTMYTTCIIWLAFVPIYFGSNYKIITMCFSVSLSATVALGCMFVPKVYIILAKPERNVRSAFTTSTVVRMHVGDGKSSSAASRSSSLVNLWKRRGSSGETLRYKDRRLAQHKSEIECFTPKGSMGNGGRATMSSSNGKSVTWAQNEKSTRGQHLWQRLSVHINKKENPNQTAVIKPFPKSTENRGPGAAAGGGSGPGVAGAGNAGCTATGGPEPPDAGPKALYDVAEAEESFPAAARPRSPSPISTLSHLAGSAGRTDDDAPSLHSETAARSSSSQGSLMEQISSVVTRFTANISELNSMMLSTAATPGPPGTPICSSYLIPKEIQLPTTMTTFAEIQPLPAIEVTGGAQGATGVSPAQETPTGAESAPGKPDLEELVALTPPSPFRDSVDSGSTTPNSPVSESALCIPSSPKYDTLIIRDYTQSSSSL

[6] = target: T1, Metabotropic glutamate receptor 5; assay: Agonist activity at mGlu5R in CA3 pyramidal neurons Sprague-Dawley rat hippocampus assessed as effect on intervent interval relative to control; type: tissue-based
In short: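 Male Sprague-Dawley rats aged 24–30 days; hippocampal slices equilibrated 5–10 min at 30–32°C in a submersion chamber. Recording electrode in the CA3 pyramidal cell body layer. Compound diluted in DMSO and bath-perfused. Spontaneous epileptiform events recorded as field potentials, with inter-event interval normalized to baseline.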

[7] = Agonist activity at rat mGluR5 T780A mutant stably expressed in HEK293 cells assessed as increase in intracellular calcium level at 1 to 100 uM by Fluo-4AM dye-based fluorescence assay; type: cell-based; conditions: hek293, 100 µM
Plasma [8] = assay: Fraction unbound in human plasma by equilibrium dialysis method; type: ADME, cell-free
In short: (§1)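 Plasma protein binding measured by equilibrium dialysis in human or rat plasma; reported as percent unbound.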

Cytochrome P450 2D6 = Cytochrome P450 2D6 (Homo sapiens, UniProt P10635); assay: Inhibition of human CYP2D6; type: ADME
In short: (§2)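 Inhibition of individual human CYP isoforms (2C9, 2D6, 3A4) measured in human liver microsomes; IC50 values reported.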

[9] = target: Metabotropic glutamate receptor 3 (Rattus norvegicus) (UniProt P31422); assay: Potentiation of rat mGluR3 receptor stably expressed in HEK293-GIRK cells assessed as fold shift in glutamate concentration response curve at 10 uM by C2+ mobilization assay relative to control; type: cell-based; conditions: in the assay text read “thallium flux assay” for “C2+ mobilization assay”
Metabotropic glutamate receptor 3 (Rattus norvegicus), sequence (P31422 23-879 limits assumed): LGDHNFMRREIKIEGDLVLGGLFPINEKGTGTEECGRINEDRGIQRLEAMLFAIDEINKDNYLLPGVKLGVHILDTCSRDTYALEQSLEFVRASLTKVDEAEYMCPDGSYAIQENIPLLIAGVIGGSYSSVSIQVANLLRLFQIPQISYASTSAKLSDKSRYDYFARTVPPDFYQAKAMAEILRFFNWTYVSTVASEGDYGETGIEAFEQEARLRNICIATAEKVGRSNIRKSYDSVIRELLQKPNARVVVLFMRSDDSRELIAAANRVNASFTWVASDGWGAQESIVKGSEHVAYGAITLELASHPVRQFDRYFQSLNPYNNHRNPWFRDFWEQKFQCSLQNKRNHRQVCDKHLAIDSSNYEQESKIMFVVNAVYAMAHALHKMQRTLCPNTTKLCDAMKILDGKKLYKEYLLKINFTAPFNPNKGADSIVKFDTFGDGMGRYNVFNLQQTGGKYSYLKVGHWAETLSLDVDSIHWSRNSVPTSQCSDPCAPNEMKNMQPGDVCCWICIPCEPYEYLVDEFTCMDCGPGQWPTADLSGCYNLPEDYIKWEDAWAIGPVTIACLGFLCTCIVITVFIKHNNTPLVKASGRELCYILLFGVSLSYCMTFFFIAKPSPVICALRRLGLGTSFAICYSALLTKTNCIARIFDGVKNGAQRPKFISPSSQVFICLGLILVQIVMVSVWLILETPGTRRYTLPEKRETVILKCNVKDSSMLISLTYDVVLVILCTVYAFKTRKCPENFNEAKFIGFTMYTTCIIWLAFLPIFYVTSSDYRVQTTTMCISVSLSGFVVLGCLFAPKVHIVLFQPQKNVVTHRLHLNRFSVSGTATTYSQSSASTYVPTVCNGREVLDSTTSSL
In short: (§3)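 HEK293-GIRK cells expressing the rat mGlu subtype were plated at 15,000 cells/well. Compound at 10 µM, or vehicle, was added, then 140 s later a concentration-response curve of glutamate (L-AP4 for mGlu7) in thallium buffer containing 12 mM thallium sulfate. Thallium flux through GIRK channels was read by fluorescence, and the fold shift of the agonist curve was derived.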

[10] = target: T1, Metabotropic glutamate receptor 5; assay: Agonist activity at mGlu5R in SC-CA1 synapse of Sprague-Dawley rat hippocampus assessed as induction of long-term depression at 10 uM measured 55 mins post compound washout; type: tissue-based
In short: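 Male Sprague-Dawley rats aged 30–40 days; hippocampal slices at 30–32°C. Bipolar stimulation of Schaffer collaterals near the CA3-CA1 border, recording in CA1 stratum radiatum, baseline intensity 50–60% of maximum. Compound in DMSO, bath-perfused. fEPSP slopes averaged over three sequential responses and normalized to the pre-drug baseline.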

[11] = target: Metabotropic glutamate receptor 6 (Rattus norvegicus) (UniProt P35349); assay: Potentiation of rat mGluR6 receptor stably expressed in HEK293-GIRK cells assessed as fold shift in glutamate concentration response curve at 10 uM by C2+ mobilization assay relative to control; type: cell-based; conditions: in the assay text read “thallium flux assay” for “C2+ mobilization assay”; in short: as §3
Cytochrome P450 2C9 = Cytochrome P450 2C9 (Homo sapiens, UniProt P11712); assay: Inhibition of human CYP2C9; type: ADME; in short: as §2
Cytochrome P450 2C9, sequence (P11712 whole entry): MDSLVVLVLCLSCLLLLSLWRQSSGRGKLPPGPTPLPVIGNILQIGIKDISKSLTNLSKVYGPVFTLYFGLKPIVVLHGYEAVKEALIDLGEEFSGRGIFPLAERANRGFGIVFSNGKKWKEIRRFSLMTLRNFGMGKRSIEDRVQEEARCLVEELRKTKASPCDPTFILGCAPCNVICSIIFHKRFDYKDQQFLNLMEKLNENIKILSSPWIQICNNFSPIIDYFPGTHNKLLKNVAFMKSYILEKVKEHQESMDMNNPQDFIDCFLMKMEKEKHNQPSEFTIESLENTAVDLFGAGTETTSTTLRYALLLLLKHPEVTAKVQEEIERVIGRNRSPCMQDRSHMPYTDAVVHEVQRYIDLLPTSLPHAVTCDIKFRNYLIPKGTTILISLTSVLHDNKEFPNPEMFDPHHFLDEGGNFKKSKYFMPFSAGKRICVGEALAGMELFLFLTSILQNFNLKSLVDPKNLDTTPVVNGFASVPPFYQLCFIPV

Cytochrome P450 1A2 = target: T3, Cytochrome P450 1A2 (Homo sapiens, UniProt P05177); assay: Inhibition of human CYP1A2; type: ADME
T3 sequence (P05177 whole entry): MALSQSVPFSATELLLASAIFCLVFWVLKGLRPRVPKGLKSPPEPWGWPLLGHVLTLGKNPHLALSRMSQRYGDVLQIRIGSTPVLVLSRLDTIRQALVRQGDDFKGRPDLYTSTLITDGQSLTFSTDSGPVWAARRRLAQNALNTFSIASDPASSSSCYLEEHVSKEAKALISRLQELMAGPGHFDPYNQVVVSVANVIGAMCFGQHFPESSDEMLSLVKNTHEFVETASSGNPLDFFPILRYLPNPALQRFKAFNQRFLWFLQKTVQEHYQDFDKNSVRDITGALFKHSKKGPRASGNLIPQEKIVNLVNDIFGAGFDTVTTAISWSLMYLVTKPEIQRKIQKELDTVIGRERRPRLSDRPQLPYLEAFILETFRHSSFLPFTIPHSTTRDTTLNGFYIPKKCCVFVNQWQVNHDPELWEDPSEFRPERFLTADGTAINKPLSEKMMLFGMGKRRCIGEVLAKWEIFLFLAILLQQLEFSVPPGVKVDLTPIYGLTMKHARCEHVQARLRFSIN
In short: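 Inhibition of the human CYP1A2 isoform measured in human liver microsomes; reported as IC50.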

[12] = target: Metabotropic glutamate receptor 8 (Rattus norvegicus) (UniProt P70579); assay: Potentiation of rat mGluR8 receptor stably expressed in HEK293-GIRK cells assessed as fold shift in glutamate concentration response curve at 10 uM by C2+ mobilization assay relative to control; type: cell-based; conditions: in the assay text read “thallium flux assay” for “C2+ mobilization assay”; in short: as §3
[13] = target: Metabotropic glutamate receptor 2 (Rattus norvegicus) (UniProt P31421); assay: Potentiation of rat mGluR2 receptor stably expressed in HEK293-GIRK cells assessed as fold shift in glutamate concentration response curve at 10 uM by C2+ mobilization assay relative to control; type: cell-based; conditions: in the assay text read “thallium flux assay” for “C2+ mobilization assay”; in short: as §3
[14] = Agonist activity at rat mGluR5 S808A mutant stably expressed in HEK293 cells assessed as increase in intracellular calcium level at 1 to 100 uM by Fluo-4AM dye-based fluorescence assay; type: cell-based; conditions: hek293, 100 µM
[15] = target: Metabotropic glutamate receptor 1 (Rattus norvegicus) (UniProt P23385); assay: Potentiation of rat mGluR1 receptor stably expressed in HEK293 cells assessed as fold shift in glutamate concentration response curve at 10 uM by […] mobilization assay relative to control; type: cell-based
In short: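 HEK293 cells stably expressing rat mGlu1 were plated at 20,000 cells/well and loaded with Fluo-4AM. Compound at 10 µM final, or vehicle, was added, then a glutamate concentration-response curve 140 s later. Calcium flux was measured as fluorescence increase, and the fold shift of the glutamate curve was derived.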

Plasma [16] = assay: Fraction unbound in rat plasma by equilibrium dialysis method; type: ADME, cell-free; in short: as §1
Brain = assay: Fraction unbound in rat brain; type: ADME, tissue-based
In short: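 Binding to rat brain homogenate used to derive fraction unbound in brain.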

[17] = target: Metabotropic glutamate receptor 4 (Rattus norvegicus) (UniProt P31423); assay: Potentiation of rat mGluR4 receptor stably expressed in HEK293-GIRK cells assessed as fold shift in glutamate concentration response curve at 10 uM by C2+ mobilization assay relative to control; type: cell-based; conditions: in the assay text read “thallium flux assay” for “C2+ mobilization assay”; in short: as §3
[18] = target: T1, Metabotropic glutamate receptor 5; assay: Agonist activity at mGlu5R in CA3 pyramidal neurons Sprague-Dawley rat hippocampus assessed as effect on amplitude relative to control; type: tissue-based
[19] = target: Metabotropic glutamate receptor 7 (Rattus norvegicus) (UniProt P35400); assay: Potentiation of rat mGluR7 receptor stably expressed in HEK293-GIRK cells assessed as fold shift in […] concentration response curve at 10 uM by […] relative to control; type: cell-based; in short: as §3
[20] = target: T1, Metabotropic glutamate receptor 5; assay: Positive allosteric modulation of rat mGluR5 stably expressed in HEK293 cells assessed as Ca2+ flux by FLIPR assay; type: functional, cell-based
[21] = target: T2, Metabotropic glutamate receptor 5; assay: Positive allosteric modulation of human mGluR5 stably expressed in HEK293 cells assessed as Ca2+ flux by FLIPR assay
[22] = target: T1, Metabotropic glutamate receptor 5; assay: Positive allosteric modulation of rat mGluR5 stably expressed in HEK293 cells assessed as increase in intracellular calcium level by Fluo-4AM dye-based fluorescence assay; type: functional, cell-based
In short: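 HEK293 cells stably expressing rat mGlu5 (low receptor density line), 15,000 cells/well, grown overnight at 37°C/5% CO2. Loaded with Fluo-4AM for 50 min at 37°C in HBSS with 20 mM HEPES, 2.5 mM probenecid, pH 7.4. Triple add: compound, then EC20 glutamate 140 s later, then EC80 glutamate 60 s later. Calcium fluorescence read over time. Values are means of ≥3 independent experiments run in duplicate or triplicate.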

[23] = target: Metabotropic glutamate receptor 5 (Rattus norvegicus) (UniProt P31424); assay: Potentiation of rat mGluR5 receptor stably expressed in HEK293 cells assessed as fold shift in glutamate concentration response curve at 10 uM relative to control; type: cell-based
In short: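 HEK293 cells stably expressing rat mGlu5 were loaded with Fluo-4AM. Compound at 10 µM, or vehicle, was added, and a glutamate concentration-response curve followed 140 s later. The fold leftward shift of the glutamate curve was read from calcium fluorescence. Values are means of three independent experiments in triplicate.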

[24] = Agonist activity at rat mGluR5 W784A mutant stably expressed in HEK293 cells assessed as increase in intracellular calcium level at 1 to 100 uM by Fluo-4AM dye-based fluorescence assay; type: cell-based; conditions: hek293, 100 µM

T1 sequence (P31424 whole entry): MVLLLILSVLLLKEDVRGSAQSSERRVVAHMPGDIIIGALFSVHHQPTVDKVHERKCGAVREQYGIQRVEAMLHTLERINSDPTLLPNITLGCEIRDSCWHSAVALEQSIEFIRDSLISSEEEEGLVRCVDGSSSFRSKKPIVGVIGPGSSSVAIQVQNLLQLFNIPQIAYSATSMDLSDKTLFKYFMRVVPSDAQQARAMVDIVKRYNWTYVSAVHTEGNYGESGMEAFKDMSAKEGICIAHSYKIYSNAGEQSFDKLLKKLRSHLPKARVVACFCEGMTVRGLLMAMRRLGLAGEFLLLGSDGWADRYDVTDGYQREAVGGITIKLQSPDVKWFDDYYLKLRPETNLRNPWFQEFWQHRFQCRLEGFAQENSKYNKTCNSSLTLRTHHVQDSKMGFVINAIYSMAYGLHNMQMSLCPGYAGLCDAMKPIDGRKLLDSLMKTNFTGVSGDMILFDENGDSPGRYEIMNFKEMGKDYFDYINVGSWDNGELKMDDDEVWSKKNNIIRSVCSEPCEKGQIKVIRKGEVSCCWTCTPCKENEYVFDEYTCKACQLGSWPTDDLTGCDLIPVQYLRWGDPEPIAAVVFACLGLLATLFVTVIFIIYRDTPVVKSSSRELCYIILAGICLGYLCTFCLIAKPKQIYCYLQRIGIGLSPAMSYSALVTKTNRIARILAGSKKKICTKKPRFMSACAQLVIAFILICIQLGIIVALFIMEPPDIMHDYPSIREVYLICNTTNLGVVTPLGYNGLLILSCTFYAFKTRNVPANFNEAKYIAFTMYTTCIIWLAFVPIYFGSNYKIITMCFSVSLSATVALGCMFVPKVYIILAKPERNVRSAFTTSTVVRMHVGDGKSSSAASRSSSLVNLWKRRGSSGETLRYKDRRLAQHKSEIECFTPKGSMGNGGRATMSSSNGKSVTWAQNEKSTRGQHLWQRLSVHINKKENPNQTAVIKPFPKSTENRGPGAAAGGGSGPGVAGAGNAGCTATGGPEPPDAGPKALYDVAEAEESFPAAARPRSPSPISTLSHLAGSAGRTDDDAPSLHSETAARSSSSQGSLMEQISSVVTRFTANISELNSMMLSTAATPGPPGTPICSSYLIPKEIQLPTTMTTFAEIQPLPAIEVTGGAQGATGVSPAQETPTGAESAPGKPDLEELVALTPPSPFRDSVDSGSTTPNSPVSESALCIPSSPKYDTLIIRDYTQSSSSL

SMILES: O=C(NC1CCC1)c1ccc(C#Cc2cccc(F)c2)nc1
- EC50 [1]: 39 nM
- fraction unbound [2]: 0.011
- Kp [3]: 0.13

SMILES: Fc1cccc(/C=N/N=C/c2cccc(F)c2)c1
- EC50 [4]: 2600 nM

SMILES: CC1(NC(=O)c2ccc(C#Cc3cccc(F)c3)cn2)COC1
- Efficacy [5]: 45.5%
- Activity [6]: 127.9%
- Activity [7]: Not Active
- Fu (Plasma [8]): 3.5%
- IC50 (Cytochrome P450 2D6): > 30000 nM
- Activity [9]: inactive
- Activity [10]: 100.3%
- Activity [11]: inactive
- IC50 (Cytochrome P450 2C9): > 30000 nM
- IC50 (Cytochrome P450 1A2): 5300 nM
- Activity [12]: inactive
- Activity [13]: inactive
- Activity [14]: Active
- Activity [15]: inactive
- Fu (Plasma [16]): 3.6%
- Fu (Brain): 1.6%
- Activity [17]: inactive
- Activity [18]: 101.2%
- Activity [19]: inactive

SMILES: O=C(c1ccc(F)cc1)N1CCC[C@H](c2nc(-c3ccc(F)cc3)no2)C1
- EC50 [20]: 55 nM
- EC50 [21]: 157 nM

SMILES: C[C@@H](NC(=O)c1ccc(C#Cc2ccccn2)cn1)C(C)(C)O
- Efficacy [5]: 57.5%
- Activity [7]: Not Active
- EC50 ([22]; read-out: EC50): 41.3 nM
- EC50 ([22]; read-out: pEC50 (converted)): 93.3 nM
- fold change (FC) [23]: 1.7
- Activity [24]: Active

— ChEMBL document CHEMBL2429814 (J Med Chem, 2013)
